From ChEMBL document CHEMBL2146394, “Design and synthesis of pyrrolo[3,2-d]pyrimidine HER2/EGFR dual inhibitors: improvement of the physicochemical and pharmacokinetic profiles for potent in vivo anti-tumor efficacy” (Bioorg Med Chem, 2012)

What was measured:
[1] = Apparent permeability across apical to basolateral side in human Caco2 cells at 10 umol/L; assay type: ADME, cell-based; details: Caco-2
How it was run: (§1)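 Confluent Caco-2 monolayers on collagen-coated polycarbonate Transwell membranes. HBSS with 10 mmol/L HEPES, 15 mmol/L glucose and 1% BSA, pH 7.3–7.5. Compound dosed at 10 µmol/L apically (A→B) or basolaterally (B→A), 37 °C, 5% CO₂. Receivers sampled at 1 and 2 h; LC/MS/MS. Papp from receiver concentration slope; duplicates.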

[2] = Metabolic stability in human hepatic microsomes at 1 umol/L after 20 mins; assay type: ADME; details: liver microsomes, read-out: Stability
How it was run: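 Human liver microsomes (0.2 mg/mL protein) with 1 µmol/L compound in 50 mmol/L phosphate pH 7.4 plus an NADPH-generating system (glucose-6-phosphate, β-NADP⁺, G6PDH, MgCl₂). Incubated at 37 °C for 0 and 20 min, stopped with acetonitrile, duplicates. Remaining compound measured by HPLC with photodiode array detection.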

BT-474 [3] = test: Antitumor activity against human BT474 cells xenografted in BALB/c nu/nu mouse at 100 mg/kg, po bid administered 14 days measured on day 31 relative to control; assay type: functional
How it was run: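 BT-474 xenografts: 1×10⁷ cells in Matrigel implanted subcutaneously into the right flank of female BALB/c nu/nu mice. Estradiol dipropionate 0.25 mg given intramuscularly on days 0 and 7. Tumours of 200–300 mm³ used. Dosing 100 mg/kg orally bid in 0.5% methylcellulose for 14 days. Volume a×b²/2 by calipers. T/C (%) compared at day 31.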

BT-474 [4] = test: Growth inhibition of HER2 over-expressing human BT474 cells after 5 days; assay type: functional; details: BT-474, 120 h
How it was run: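 BT-474 cells kept in RPMI 1640 with 10% heat-inactivated FBS. Seeded at 3×10⁴ cells/well and allowed to attach overnight. Treated continuously with compound for 5 days. Live cells counted with a particle analyzer; GI₅₀ derived.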

[5] = Apparent permeability across basolateral to apical side in human Caco2 cells at 10 umol/L; assay type: ADME, cell-based; details: Caco-2; how it was run: as §1
[6] = molecular target: T1, Tyrosine-protein kinase Lyn (Homo sapiens, UniProt P07948); test: Inhibition of LYN A after 5 mins
How it was run: (§2)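 AlphaScreen tyrosine kinase assay: 50 mmol/L Tris-HCl pH 7.5, 5 mmol/L MnCl₂, 5 mmol/L MgCl₂, 0.01% Tween-20, 2 mmol/L DTT, biotinylated poly-Glu-Tyr (4:1), kinase-optimized enzyme, ATP and time (5–60 min). Seven compound concentrations, 0.01–10000 nmol/L, preincubated 5 min at room temperature. Stopped with EDTA plus streptavidin donor and PY-100 or PT66 acceptor beads; read after >12 h in the dark. Controls: no compound; no ATP.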

Angiopoietin-1 receptor = Angiopoietin-1 receptor (Homo sapiens, UniProt Q02763); test: Inhibition of TIE2 after 5 mins; how it was run: as §2
[7] = molecular target: Dual specificity mitogen-activated protein kinase kinase 5 (Homo sapiens, UniProt Q13163); test: Inhibition of N-terminal FLAG-tagged MEK5 expressed in baculovirus after 5 mins by scintillation counter
[8] = molecular target: Mitogen-activated protein kinase 14 (Homo sapiens, UniProt Q16539); test: Inhibition of N-terminal FLAG-tagged p38alpha expressed in baculovirus after 5 mins by scintillation counter
[9] = molecular target: Serine/threonine-protein kinase B-raf (Homo sapiens, UniProt P15056); test: Inhibition of N-terminal FLAG-tagged B-raf expressed in baculovirus after 5 mins by scintillation counter
[10] = molecular target: Mitogen-activated protein kinase 3 (Homo sapiens, UniProt P27361); test: Inhibition of N-terminal FLAG-tagged ERK1 expressed in baculovirus after 5 mins by scintillation counter
[11] = molecular target: Fibroblast growth factor receptor 3 (Homo sapiens, UniProt P22607); test: Inhibition of FGFR3 after 5 mins; how it was run: as §2
[12] = Antitumor activity against human 4-1ST cells xenografted in BALB/c nu/nu mouse at 100 mg/kg, po bid administered 14 days measured on day 31 relative to control; assay type: functional
How it was run: (§3)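 4-1ST human gastric tumour tissue from donor animals minced and implanted subcutaneously in nude mice or nude rats. Tumours of 200–300 mm³ used. Compounds in 0.5% (w/v) methylcellulose given orally twice daily at 10 mL/kg for 14 days; control got vehicle. Doses expressed as salt-free. Caliper volume (a×b²/2) measured blind 2–3 times weekly. T/C (%) versus control; five mice or eight rats per group.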

[13] = molecular target: Proto-oncogene tyrosine-protein kinase Src (Homo sapiens, UniProt P12931); test: Inhibition of Src after 5 mins; how it was run: as §2
[14] = molecular target: Receptor tyrosine-protein kinase erbB-4 (Homo sapiens, UniProt Q15303); test: Inhibition of HER4 cytoplasmic domain after 5 mins by scintillation counter
How it was run: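 HER4 cytoplasmic domain run as in the HER2/EGFR radiometric [γ-³²P]ATP filter assay: 5 min enzyme–compound preincubation, 10 min reaction at room temperature, TCA stop, scintillation count, nonlinear-regression IC₅₀.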

[15] = molecular target: T1, Tyrosine-protein kinase Lyn; test: Inhibition of LYN B after 5 mins; how it was run: as §2
Insulin receptor = Insulin receptor (Homo sapiens, UniProt P06213); test: Inhibition of INSR after 5 mins; how it was run: as §2
[16] = molecular target: Inhibitor of nuclear factor kappa-B kinase subunit beta (Homo sapiens, UniProt O14920); test: Inhibition of C-terminal FLAG-tagged IKKbeta expressed in baculovirus after 5 mins by scintillation counter
[17] = molecular target: Mitogen-activated protein kinase kinase kinase 1 (Homo sapiens, UniProt Q13233); test: Inhibition of C-terminal FLAG-tagged MEKK expressed in baculovirus after 5 mins by scintillation counter
[18] = molecular target: Dual specificity mitogen-activated protein kinase kinase 1 (Homo sapiens, UniProt Q02750); test: Inhibition of N-terminal GST-tagged MEK1 after 5 mins by scintillation counter
[19] = molecular target: Tyrosine-protein kinase CSK (Homo sapiens, UniProt P41240); test: Inhibition of CSK after 5 mins; how it was run: as §2
[20] = Antitumor activity against human 4-1ST cells xenografted in F344/N jcl-rnu rat at 25 mg/kg, po bid administered 14 days measured on day 31 relative to control; assay type: functional; how it was run: as §3
[21] = molecular target: Vascular endothelial growth factor receptor 1 (Homo sapiens, UniProt P17948); test: Inhibition of VEGFR1 after 5 mins; how it was run: as §2
[22] = molecular target: Cytoplasmic tyrosine-protein kinase BMX (Homo sapiens, UniProt P51813); test: Inhibition of full length N-terminal FLAG-tagged BMX expressed in baculovirus after 5 mins; how it was run: as §2
Aurora kinase B = Aurora kinase B (Homo sapiens, UniProt Q96GD4); test: Inhibition of N-terminal His6-tagged Aurora B expressed in baculovirus after 5 mins by scintillation counter
[23] = molecular target: Insulin-like growth factor 1 receptor (Homo sapiens, UniProt P08069); test: Inhibition of IGF-1R after 5 mins; how it was run: as §2
[24] = molecular target: Mitogen-activated protein kinase kinase kinase 7 (Homo sapiens, UniProt O43318); test: Inhibition of N-terminal FLAG-tagged TAK1 expressed in baculovirus after 5 mins by scintillation counter
[25] = molecular target: Mitogen-activated protein kinase kinase kinase 5 (Homo sapiens, UniProt Q99683); test: Inhibition of N-terminal FLAG-tagged ASK1 expressed in baculovirus after 5 mins by scintillation counter
[26] = molecular target: Vascular endothelial growth factor receptor 2 (Homo sapiens, UniProt P35968); test: Inhibition of N-terminal FLAG-tagged VEGFR2 cytoplasmic domain expressed in baculovirus after 5 mins; how it was run: as §2
[27] = molecular target: Serine/threonine-protein kinase PLK1 (Homo sapiens, UniProt P53350); test: Inhibition of N-terminal FLAG-tagged PLK1 expressed in baculovirus after 5 mins by scintillation counter
[28] = Antitumor activity against human 4-1ST cells xenografted in F344/N jcl-rnu rat at 12.5 mg/kg, po bid administered 14 days measured on day 31 relative to control; assay type: functional; how it was run: as §3
[29] = molecular target: Mitogen-activated protein kinase 8 (Homo sapiens, UniProt P45983); test: Inhibition of N-terminal FLAG-tagged JNK1 expressed in baculovirus after 5 mins by scintillation counter
[30] = molecular target: Mast/stem cell growth factor receptor Kit (Homo sapiens, UniProt P10721); test: Inhibition of c-kit after 5 mins; how it was run: as §2
[31] = molecular target: Protein kinase C theta type (Homo sapiens, UniProt Q04759); test: Inhibition of N-terminal FLAG-tagged PKCtheta expressed in baculovirus after 5 mins by scintillation counter
[32] = molecular target: Dual specificity protein kinase TTK (Homo sapiens, UniProt P33981); test: Inhibition of N-terminal FLAG-tagged TTK expressed in baculovirus after 5 mins by scintillation counter
Focal adhesion kinase 1 = Focal adhesion kinase 1 (Homo sapiens, UniProt Q05397); test: Inhibition of full length N-terminal FLAG-tagged FAK expressed in baculovirus after 5 mins; how it was run: as §2
[33] = molecular target: Hepatocyte growth factor receptor (Homo sapiens, UniProt P08581); test: Inhibition of c-Met after 5 mins; how it was run: as §2
[34] = molecular target: Tyrosine-protein kinase ZAP-70 (Homo sapiens, UniProt P43403); test: Inhibition of ZAP70 after 5 mins; how it was run: as §2
[35] = molecular target: Fibroblast growth factor receptor 1 (Homo sapiens, UniProt P11362); test: Inhibition of FGFR1 after 5 min; how it was run: as §2
[36] = molecular target: Glycogen synthase kinase-3 beta (Homo sapiens, UniProt P49841); test: Inhibition of N-terminal FLAG-tagged GSK3beta expressed in baculovirus after 5 mins by scintillation counter
[37] = Antitumor activity against human 4-1ST cells xenografted in BALB/c nu/nu mouse at 50 mg/kg, po bid administered 14 days measured on day 31 relative to control; assay type: functional; how it was run: as §3

T1 sequence (P07948 whole entry): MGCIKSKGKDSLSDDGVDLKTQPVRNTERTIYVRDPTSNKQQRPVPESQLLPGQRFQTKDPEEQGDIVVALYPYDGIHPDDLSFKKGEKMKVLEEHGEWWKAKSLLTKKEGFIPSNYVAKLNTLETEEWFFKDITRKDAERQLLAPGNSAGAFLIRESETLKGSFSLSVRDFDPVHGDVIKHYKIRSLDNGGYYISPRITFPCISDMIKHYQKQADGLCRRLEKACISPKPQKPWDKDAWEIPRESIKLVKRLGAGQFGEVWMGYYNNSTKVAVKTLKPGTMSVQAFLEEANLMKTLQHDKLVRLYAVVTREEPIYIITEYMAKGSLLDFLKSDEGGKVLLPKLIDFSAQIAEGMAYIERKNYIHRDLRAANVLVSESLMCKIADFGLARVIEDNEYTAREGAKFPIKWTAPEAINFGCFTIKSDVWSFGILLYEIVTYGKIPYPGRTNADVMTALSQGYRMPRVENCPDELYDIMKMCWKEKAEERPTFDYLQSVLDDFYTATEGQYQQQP
Chain of Mitogen-activated protein kinase kinase kinase 1 (Q13233 whole entry): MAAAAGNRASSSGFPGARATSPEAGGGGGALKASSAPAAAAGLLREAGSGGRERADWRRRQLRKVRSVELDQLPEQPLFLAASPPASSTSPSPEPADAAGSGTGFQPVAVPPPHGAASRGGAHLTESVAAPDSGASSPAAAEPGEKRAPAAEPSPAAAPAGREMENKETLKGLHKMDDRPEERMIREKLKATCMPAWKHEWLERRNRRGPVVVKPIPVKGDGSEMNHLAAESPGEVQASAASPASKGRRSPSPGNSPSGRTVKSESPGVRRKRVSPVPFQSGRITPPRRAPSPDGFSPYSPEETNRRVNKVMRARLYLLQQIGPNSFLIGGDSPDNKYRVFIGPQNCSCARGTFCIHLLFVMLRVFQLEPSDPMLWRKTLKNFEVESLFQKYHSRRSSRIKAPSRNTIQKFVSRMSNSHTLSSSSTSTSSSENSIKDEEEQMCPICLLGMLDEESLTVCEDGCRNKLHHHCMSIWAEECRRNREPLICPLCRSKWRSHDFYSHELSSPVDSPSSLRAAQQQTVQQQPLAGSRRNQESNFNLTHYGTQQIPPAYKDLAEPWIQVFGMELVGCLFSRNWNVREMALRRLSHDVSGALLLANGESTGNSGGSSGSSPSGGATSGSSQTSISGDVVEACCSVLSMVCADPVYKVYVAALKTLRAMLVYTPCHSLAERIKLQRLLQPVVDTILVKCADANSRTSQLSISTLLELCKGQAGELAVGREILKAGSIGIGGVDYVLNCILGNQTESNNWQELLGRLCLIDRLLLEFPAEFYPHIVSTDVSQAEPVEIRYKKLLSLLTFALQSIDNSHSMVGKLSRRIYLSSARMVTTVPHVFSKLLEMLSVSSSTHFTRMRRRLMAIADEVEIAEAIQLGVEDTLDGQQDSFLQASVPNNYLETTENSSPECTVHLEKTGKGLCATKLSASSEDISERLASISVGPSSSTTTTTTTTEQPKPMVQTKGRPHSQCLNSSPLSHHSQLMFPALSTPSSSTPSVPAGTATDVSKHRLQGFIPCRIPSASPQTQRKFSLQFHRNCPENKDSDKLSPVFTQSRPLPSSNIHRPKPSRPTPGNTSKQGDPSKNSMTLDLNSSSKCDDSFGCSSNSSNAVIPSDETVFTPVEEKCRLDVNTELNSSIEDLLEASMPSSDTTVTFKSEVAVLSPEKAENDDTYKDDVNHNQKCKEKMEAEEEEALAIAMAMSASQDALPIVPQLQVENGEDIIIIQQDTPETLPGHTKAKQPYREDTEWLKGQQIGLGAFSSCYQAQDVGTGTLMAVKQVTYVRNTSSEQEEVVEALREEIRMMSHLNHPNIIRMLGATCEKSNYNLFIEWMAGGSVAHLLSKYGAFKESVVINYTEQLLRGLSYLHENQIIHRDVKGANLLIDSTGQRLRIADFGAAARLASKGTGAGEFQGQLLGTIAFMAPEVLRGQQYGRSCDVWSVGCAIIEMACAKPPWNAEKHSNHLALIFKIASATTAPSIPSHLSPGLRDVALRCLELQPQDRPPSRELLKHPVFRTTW
Chain of Protein kinase C theta type (Q04759 whole entry): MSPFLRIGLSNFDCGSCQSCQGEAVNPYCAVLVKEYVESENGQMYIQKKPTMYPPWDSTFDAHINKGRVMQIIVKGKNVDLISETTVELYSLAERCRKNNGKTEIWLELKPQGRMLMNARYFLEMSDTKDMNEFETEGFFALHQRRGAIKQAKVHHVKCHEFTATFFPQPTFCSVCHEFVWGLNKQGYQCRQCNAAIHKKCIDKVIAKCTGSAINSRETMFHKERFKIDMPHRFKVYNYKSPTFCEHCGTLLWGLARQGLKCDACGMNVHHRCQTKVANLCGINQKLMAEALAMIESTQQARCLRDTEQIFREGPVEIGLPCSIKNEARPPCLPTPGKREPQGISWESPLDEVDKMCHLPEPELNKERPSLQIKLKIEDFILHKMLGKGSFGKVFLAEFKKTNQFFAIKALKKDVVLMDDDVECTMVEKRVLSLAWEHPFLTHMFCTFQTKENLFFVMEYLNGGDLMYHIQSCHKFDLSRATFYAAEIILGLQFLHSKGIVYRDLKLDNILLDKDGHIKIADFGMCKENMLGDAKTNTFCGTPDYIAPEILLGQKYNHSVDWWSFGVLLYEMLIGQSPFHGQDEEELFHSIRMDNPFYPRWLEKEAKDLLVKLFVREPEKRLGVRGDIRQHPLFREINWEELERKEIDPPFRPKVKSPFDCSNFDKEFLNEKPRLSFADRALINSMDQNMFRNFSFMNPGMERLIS
Chain of Hepatocyte growth factor receptor (P08581 whole entry): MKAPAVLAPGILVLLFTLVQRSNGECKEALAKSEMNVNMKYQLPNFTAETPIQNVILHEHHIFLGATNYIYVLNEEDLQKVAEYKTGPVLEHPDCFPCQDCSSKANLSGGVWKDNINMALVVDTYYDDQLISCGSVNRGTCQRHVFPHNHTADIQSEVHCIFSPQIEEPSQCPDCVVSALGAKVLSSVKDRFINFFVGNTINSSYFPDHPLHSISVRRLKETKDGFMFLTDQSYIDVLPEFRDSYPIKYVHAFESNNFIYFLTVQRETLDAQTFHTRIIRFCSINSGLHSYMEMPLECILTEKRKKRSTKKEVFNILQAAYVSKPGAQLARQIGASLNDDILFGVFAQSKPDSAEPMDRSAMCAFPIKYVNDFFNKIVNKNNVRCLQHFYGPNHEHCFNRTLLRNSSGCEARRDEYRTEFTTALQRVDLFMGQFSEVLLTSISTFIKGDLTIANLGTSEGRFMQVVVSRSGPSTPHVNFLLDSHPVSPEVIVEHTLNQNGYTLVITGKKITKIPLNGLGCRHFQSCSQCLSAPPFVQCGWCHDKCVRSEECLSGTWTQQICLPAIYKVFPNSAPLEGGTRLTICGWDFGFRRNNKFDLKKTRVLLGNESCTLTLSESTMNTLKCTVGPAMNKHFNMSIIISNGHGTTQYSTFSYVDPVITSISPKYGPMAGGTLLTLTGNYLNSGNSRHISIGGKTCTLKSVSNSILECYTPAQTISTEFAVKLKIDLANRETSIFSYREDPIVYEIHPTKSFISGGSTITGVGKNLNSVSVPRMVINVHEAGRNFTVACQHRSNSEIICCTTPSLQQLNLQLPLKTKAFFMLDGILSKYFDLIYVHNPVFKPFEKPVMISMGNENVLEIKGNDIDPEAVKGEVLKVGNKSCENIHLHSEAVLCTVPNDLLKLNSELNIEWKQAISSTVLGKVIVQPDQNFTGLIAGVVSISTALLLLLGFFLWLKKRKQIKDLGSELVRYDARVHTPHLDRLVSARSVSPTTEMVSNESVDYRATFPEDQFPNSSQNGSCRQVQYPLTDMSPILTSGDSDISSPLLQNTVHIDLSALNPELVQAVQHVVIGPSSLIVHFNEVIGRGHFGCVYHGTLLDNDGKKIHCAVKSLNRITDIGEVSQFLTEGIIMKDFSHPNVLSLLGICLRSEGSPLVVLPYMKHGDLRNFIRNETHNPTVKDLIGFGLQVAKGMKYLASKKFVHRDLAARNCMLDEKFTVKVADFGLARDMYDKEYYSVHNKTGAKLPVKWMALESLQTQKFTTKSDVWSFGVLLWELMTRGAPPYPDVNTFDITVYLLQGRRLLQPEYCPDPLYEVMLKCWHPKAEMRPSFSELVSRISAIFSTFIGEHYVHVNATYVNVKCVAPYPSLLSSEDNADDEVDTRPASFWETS
Chain of Fibroblast growth factor receptor 1 (P11362 whole entry): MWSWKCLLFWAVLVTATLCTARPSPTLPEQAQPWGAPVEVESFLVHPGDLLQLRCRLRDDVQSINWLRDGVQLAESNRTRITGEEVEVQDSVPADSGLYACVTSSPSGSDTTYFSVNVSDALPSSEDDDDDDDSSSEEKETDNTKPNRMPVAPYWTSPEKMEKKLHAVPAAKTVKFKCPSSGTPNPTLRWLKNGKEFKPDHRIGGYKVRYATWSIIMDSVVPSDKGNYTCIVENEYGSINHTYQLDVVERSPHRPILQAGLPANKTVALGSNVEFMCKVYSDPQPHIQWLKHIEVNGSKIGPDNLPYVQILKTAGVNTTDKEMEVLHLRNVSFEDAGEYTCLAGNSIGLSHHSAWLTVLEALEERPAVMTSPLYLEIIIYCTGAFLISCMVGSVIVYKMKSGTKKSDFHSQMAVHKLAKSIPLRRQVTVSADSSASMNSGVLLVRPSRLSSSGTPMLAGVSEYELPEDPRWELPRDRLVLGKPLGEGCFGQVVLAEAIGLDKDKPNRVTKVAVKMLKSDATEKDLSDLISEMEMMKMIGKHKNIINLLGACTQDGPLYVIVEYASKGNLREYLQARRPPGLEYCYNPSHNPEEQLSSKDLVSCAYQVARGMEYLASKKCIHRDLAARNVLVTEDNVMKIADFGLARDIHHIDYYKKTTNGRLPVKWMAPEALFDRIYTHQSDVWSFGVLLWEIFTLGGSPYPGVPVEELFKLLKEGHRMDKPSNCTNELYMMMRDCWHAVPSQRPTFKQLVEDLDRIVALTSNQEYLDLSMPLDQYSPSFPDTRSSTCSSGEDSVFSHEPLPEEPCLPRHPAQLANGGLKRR

Compound: CC(C)(C(=O)NCCn1ccc2ncnc(Nc3ccc(Oc4cccc(Cl)c4)c(Cl)c3)c21)S(C)(=O)=O
- Papp A→B at 10 µM [1]: 28.5 nm/s
- microsomal CLint at 1 µM [2]: 21 µL/min/mg
- T/C (BT-474 [3]): 24%
- GI50 (BT-474 [4]): 0.056 µM
- Papp B→A at 10 µM [5]: 76.9 nm/s

Compound: CC(C)(C(=O)NCCn1ccc2ncnc(Nc3ccc(Oc4cccc(Cl)c4)c(Cl)c3)c21)S(C)(=O)=O.Cc1ccc(S(=O)(=O)O)cc1
- IC50 [6]: 3.6 µM
- IC50 (Angiopoietin-1 receptor): > 10 µM
- IC50 [7]: > 10 µM
- IC50 [8]: > 10 µM
- IC50 [9]: > 10 µM
- IC50 [10]: > 10 µM
- IC50 [11]: > 10 µM
- T/C [12]: 0%
- IC50 [13]: > 10 µM
- IC50 [14]: 0.16 µM
- IC50 [15]: 3.3 µM
- IC50 (Insulin receptor): > 10 µM
- IC50 [16]: > 10 µM
- IC50 [17]: > 10 µM
- IC50 [18]: 0.98 µM
- IC50 [19]: 5.1 µM
- T/C [20]: -1%
- IC50 [21]: > 10 µM
- IC50 [22]: > 10 µM
- IC50 (Aurora kinase B): 0.5 µM
- IC50 [23]: > 10 µM
- IC50 [24]: > 10 µM
- IC50 [25]: > 10 µM
- IC50 [26]: > 10 µM
- IC50 [27]: > 10 µM
- T/C [28]: 41%
- IC50 [29]: > 10 µM
- IC50 [30]: > 10 µM
- IC50 [31]: > 10 µM
- IC50 [32]: > 10 µM
- IC50 (Focal adhesion kinase 1): > 10 µM
- IC50 [33]: 3.9 µM
- IC50 [34]: > 10 µM
- IC50 [35]: > 10 µM
- IC50 [36]: > 10 µM
- T/C [37]: 41%

Compound: CC(C)(O)CC(=O)NCCn1ccc2ncnc(Nc3ccc(Oc4cccc(C(F)(F)F)c4)c(Cl)c3)c21 [TAK-285]
- Papp A→B at 10 µM [1]: 50.5 nm/s
- T/C [12]: 11%
- T/C (BT-474 [3]): 29%
- T/C [20]: -12%
- T/C [28]: 14%
- Papp B→A at 10 µM [5]: 68.7 nm/s
- T/C [37]: 44%
